Test results reported in ChEMBL document CHEMBL3085659, “Synthesis, antiproliferative and apoptosis-inducing activity of thiazolo[5,4-d]pyrimidines” (Eur J Med Chem, 2013).
pIC50: −log10 of the molar value.

Key:
[1] = Antiproliferative activity against human NCI-H322 cells after 48 hrs by SRB assay; type: functional, cell-based; settings: NCI-H322, 48 h
[2] = Antiproliferative activity against human NCI-H322 cells assessed as growth inhibition at 10 uM after 48 hrs by SRB assay; type: functional; settings: NCI-H322, 48 h, read-out: GI
A-431 [3] = experiment: Antiproliferative activity against human A431 cells after 48 hrs by SRB assay; type: functional, cell-based; settings: A-431, 48 h
A549 [4] = experiment: Cell cycle arrest in human A549 cells assessed as accumulation at S phase at 3 uM after 24 hrs using propidium iodide staining by flow cytometry (reference value: 40%); type: functional
How it was run: (§1)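 A549 at 1.2 × 10^5 cells/ml in six-well plates exposed 24 h to 1, 3 or 10 µM; PBS-washed, fixed overnight in 70% ethanol, RNase (100 µg/ml) digestion 45 min at 37 °C, propidium iodide staining; flow cytometric DNA content gives sub-G1 (apoptotic), G1, S and G2-M fractions versus untreated cells.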

A549 [5] = experiment: Induction of apoptosis in human A549 cells at 1 uM after 24 hrs using propidium iodide staining by flow cytometry (reference value: 7%); type: functional; how it was run: as §1
A549 [6] = experiment: Cell cycle arrest in human A549 cells assessed as accumulation at S phase at 10 uM after 24 hrs using propidium iodide staining by flow cytometry (reference value: 40%); type: functional; how it was run: as §1
T98G [7] = experiment: Antiproliferative activity against human T98G cells assessed as growth inhibition at 10 uM after 48 hrs by SRB assay; type: functional; settings: read-out: GI
A549 [8] = experiment: Antiproliferative activity against human A549 cells assessed as growth inhibition at 10 uM after 48 hrs by SRB assay; type: functional; settings: A549, 48 h, read-out: GI
A549 [9] = experiment: Induction of apoptosis in human A549 cells at 3 uM after 24 hrs using propidium iodide staining by flow cytometry (reference value: 7%); type: functional; how it was run: as §1
A-431 [10] = experiment: Antiproliferative activity against human A431 cells assessed as growth inhibition at 10 uM after 48 hrs by SRB assay; type: functional; settings: A-431, 48 h, read-out: GI
PC-3 = experiment: Antiproliferative activity against human PC3 cells assessed as growth inhibition at 10 uM after 48 hrs by SRB assay; type: functional; settings: PC-3, 48 h, read-out: GI
[11] = Antiproliferative activity against human MIAPaCa2 cells assessed as growth inhibition at 10 uM after 48 hrs by SRB assay; type: functional; settings: MIA PaCa-2, 48 h, read-out: GI
A549 [12] = experiment: Cell cycle arrest in human A549 cells assessed as accumulation at G2 phase at 3 uM after 24 hrs using propidium iodide staining by flow cytometry (reference value: 1%); type: functional; how it was run: as §1
A549 [13] = experiment: Induction of apoptosis in human A549 cells assessed as nuclear condensation, membrane blebbing and formation of apoptotic bodies after 24 hrs using DAPI staining by fluorescence microscopic analysis; type: functional, cell-based
How it was run: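 A549 (1.5 × 10^5 cells/ml) treated 24 h at 1, 3, 5, 10 µM; trypsinized, methanol-fixed 20 min at −20 °C, DAPI (1 µg/ml) 20 min at 37 °C; nuclei scored by UV fluorescence microscopy at 40× for condensation, blebbing, apoptotic bodies; paclitaxel 1 µM positive control, untreated cells as reference.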

T47D = experiment: Antiproliferative activity against human T47D cells assessed as growth inhibition at 10 uM after 48 hrs by SRB assay; type: functional; settings: read-out: GI
A549 [14] = experiment: Cell cycle arrest in human A549 cells assessed as accumulation at G1 phase at 3 uM after 24 hrs using propidium iodide staining by flow cytometry (reference value: 59%); type: functional; how it was run: as §1
A549 [15] = experiment: Induction of apoptosis in human A549 cells assessed as cleavage of PARP1 after 24 hrs by Western blot analysis; type: functional, cell-based
How it was run: (§2)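 Cells treated 24 h (HL-60 at 5, 20, 30 µM; A549 at 1, 3, 10 µM); RIPA lysates, 70 µg protein resolved by SDS-PAGE, transferred to PVDF, blocked in 5% milk, probed for PARP-1 and procaspase-3 with HRP secondaries, ECL detection.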

A549 [16] = experiment: Cell cycle arrest in human A549 cells assessed as accumulation at S phase at 1 uM after 24 hrs using propidium iodide staining by flow cytometry (reference value: 40%); type: functional; how it was run: as §1
A549 [17] = experiment: Cell cycle arrest in human A549 cells assessed as accumulation at G2 phase at 1 uM after 24 hrs using propidium iodide staining by flow cytometry (reference value: 1%); type: functional; how it was run: as §1
A549 [18] = experiment: Induction of apoptosis in human A549 cells assessed as reduction of procaspase-3 expression after 24 hrs by Western blot analysis; type: functional, cell-based; how it was run: as §2
T98G [19] = experiment: Antiproliferative activity against human T98G cells after 48 hrs by SRB assay; type: functional, cell-based
A549 [20] = experiment: Cell cycle arrest in human A549 cells assessed as accumulation at G2 phase at 10 uM after 24 hrs using propidium iodide staining by flow cytometry (reference value: 1%); type: functional; how it was run: as §1
A549 [21] = experiment: Antiproliferative activity against human A549 cells after 48 hrs by SRB assay; type: functional, cell-based; settings: A549, 48 h
A549 [22] = experiment: Induction of apoptosis in human A549 cells at 10 uM after 24 hrs using propidium iodide staining by flow cytometry (reference value: 7%); type: functional; how it was run: as §1
A549 [23] = experiment: Cell cycle arrest in human A549 cells assessed as accumulation at G1 phase at 1 uM after 24 hrs using propidium iodide staining by flow cytometry (reference value: 59%); type: functional; how it was run: as §1
A549 [24] = experiment: Cell cycle arrest in human A549 cells assessed as accumulation at G1 phase at 10 uM after 24 hrs using propidium iodide staining by flow cytometry (reference value: 59%); type: functional; how it was run: as §1
HL-60 = experiment: Antiproliferative activity against human HL60 cells assessed as growth inhibition at 10 uM after 48 hrs by SRB assay; type: functional; settings: HL-60, 48 h, read-out: GI

Q: What does the source list for `CCN(CC)c1ncnc2sc(Nc3ccc(Cl)cc3)nc12`?
A: pIC50 [1]: 5.15; inhibition of growth at 10 µM [2]: 57%; pIC50 (A-431 [3]): 5.51; Activity (A549 [4]): 31%; Activity (A549 [5]): 22%; Activity (A549 [6]): 43%; inhibition of growth at 10 µM (T98G [7]): 74%; inhibition of growth at 10 µM (A549 [8]): 81%; Activity (A549 [9]): 44%; inhibition of growth at 10 µM (A-431 [10]): 82%; inhibition of growth at 10 µM (PC-3): 22%; inhibition of growth at 10 µM [11]: 14%; Activity (A549 [12]): 4%; Activity (A549 [13]): Dose-dependent effect; inhibition of growth at 10 µM (T47D): 18%; Activity (A549 [14]): 65%; Activity (A549 [15]): Dose-dependent effect; Activity (A549 [16]): 44%; Activity (A549 [17]): 1%; Activity (A549 [18]): Dose-dependent effect; pIC50 (T98G [19]): 5.47; Activity (A549 [20]): 26%; pIC50 (A549 [21]): 5.85; Activity (A549 [22]): 53%; Activity (A549 [23]): 55%; Activity (A549 [24]): 31%; inhibition of growth at 10 µM (HL-60): 22%
